Published values pooled from the literature.
Compare with care: the assays were run in different laboratories.
Observed: cell growth or viability

For `N[C@H]1CC[C@H](N[C@@H]2C[C@H]2c2ccccc2)CC1`, the IC50 was 178000 nM (TC-32; resazurin).
`Nc1n[nH]c2nc(-c3cccc(O)c3)cc(-c3cc4ccccc4nc3N3CCOCC3)c12` has an IC50 of 625 nM (Caco-2; MTT; 72 h).
`COc1nc(NCc2cn(-c3ccc(NC(=O)c4ccccc4)cc3)nn2)nc(OC)n1` gave an IC50 of 766 nM (Caco-2; MTT; 72 h).
For `CCCOc1nc(-c2cccc(O)c2)cc(-c2cc3ccccc3nc2N2CCOCC2)c1C#N`, the IC50 was 130 nM (Caco-2; MTT; 72 h).
For `COc1nc(NCc2cn(-c3ccc(NC(=O)c4ccc([N+](=O)[O-])cc4)cc3)nn2)nc(OC)n1`, the IC50 was 658 nM (Caco-2; MTT; 72 h).
`C=CC(=O)N1CCN(c2nc(=O)n(-c3c(C)ccnc3C(C)C)c3nc(-c4c(O)cccc4F)c(F)cc23)[C@@H](C)C1` gave an IC50 of 48.8 nM (UMUC3; ATP luminescence).
`CC(C)Oc1ccc(S(=O)(=O)c2ccc(Oc3cc(OCC(N)=O)c(C(=O)C(Cl)Cl)cc3[N+](=O)[O-])cc2)cc1` gave an IC50 of 460 nM (NCI-H1650; MTT; 72 h).
`CCCOc1nc(-c2cccc(O)c2)cc(-c2cc3cc(Cl)ccc3nc2N2CCOCC2)c1C#N` has an IC50 of 355 nM (Caco-2; MTT; 72 h).
For `C=C(F)C(=O)N1CCN(c2nc(OC[C@@H]3CCCN3C)nc3c2CCN(c2cccc4cccc(Cl)c24)C3)C[C@@H]1CC#N`, the IC50 was 294 nM (UMUC3; ATP luminescence).
The IC50 of `CCNCCCn1c2c(c3cc(OC)c(OC)cc3c1=O)C(=O)c1cc3c(nc1-2)OCO3` is reported as 53 nM (TC-32; MTS; 72 h).
For `COc1nc(NCc2cn(-c3ccc(C(=O)Nc4ccc(Cl)cc4)cc3)nn2)nc(OC)n1`, the IC50 was 543 nM (Caco-2; MTT; 72 h).
For `COc1cc2c3c(n(CCCNCCO)c(=O)c2cc1OC)-c1nc2c(cc1C3=O)OCO2`, the IC50 was 104 nM (TC-32; MTS; 72 h).
The IC50 of `COc1nc(NCc2cn(-c3ccc(C(=O)Nc4ccc(C)cc4)cc3)nn2)nc(OC)n1` is reported as 514 nM (Caco-2; MTT; 72 h).
`Nc1n[nH]c2nc(-c3cccc(O)c3)cc(-c3cc4cc(Cl)ccc4nc3N3CCOCC3)c12` gave an IC50 of 191 nM (Caco-2; MTT; 72 h).
The IC50 of `COc1nc(NCc2cn(-c3ccc(NC(=O)c4ccc(F)cc4)cc3)nn2)nc(OC)n1` is reported as 550 nM (Caco-2; MTT; 72 h).
The IC50 of `CC(C)c1ccccc1[C@@H]1CCCN1C1CC2(CCN(c3ccc(C(=O)NS(=O)(=O)c4ccc(NC[C@H]5CC[C@](C)(O)CC5)c([N+](=O)[O-])c4)c(Oc4cnc5[nH]ccc5c4)c3)CC2)C1` is reported as 2.7 nM (SU-DHL-4; ATP luminescence; 48 h).
